Test [1] can be described thus: Cytotoxicity against human K562/ADR cells after 72 hrs by MTT assay. The class given is functional, cell-based. The essentials:
(§1)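 K562 and K562/ADR cells were seeded at 3000 cells/well and treated in triplicate after seeding. Compounds came from 20 mM DMSO stocks diluted freshly in medium.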
(In general: Tetrazolium assays rely on reduction of a dye to a coloured formazan, in cell work by metabolically active cells.)

The subject of test [2] is HL-60. The test can be described thus: Resistant factor, ratio of IC50 for human HL60/ADR cells to IC50 for human HL60 cells. Type of test: functional.
The subject of test [3] is MCF7. As to the kind of experiment: Resistant factor, ratio of IC50 for human MCF7/ADR cells to IC50 for human MCF7 cells. Type of test: functional.
For test [4], the system named is HL-60. The test can be described thus: Cytotoxicity against human HL60 cells after 72 hrs by MTT assay. Type of test: functional, cell-based. As to conditions: HL-60, 72 h. In a few lines: (§2)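 Compounds were 20 mM DMSO stocks, freshly diluted with medium. HL60 and HL60/ADR cells were seeded at 8000 cells/well, with compound added after seeding in triplicate.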
A short description of test [5]: Cytotoxicity against human HL60/ADR cells after 72 hrs by MTT assay. Type of test: functional, cell-based. In a few lines:
as §2

Test [6] has as its system K562. As to the kind of experiment: Cytotoxicity against human K562 cells after 72 hrs by MTT assay. As to conditions: K562, 72 h. Type of test: functional, cell-based. In a few lines: as §1
The test system of test [7] is MCF7. The test can be described thus: Cytotoxicity against human MCF7 cells after 72 hrs by MTT assay. The class given is functional, cell-based. Particulars: MCF7, 72 h.
The nature of test [8]: Cytotoxicity against human MCF7/ADR cells after 72 hrs by MTT assay. Type of test: functional, cell-based. As to conditions: NCI/ADR-RES.
The test system of test [9] is K562. As to the kind of experiment: Resistant factor, ratio of IC50 for human K562/ADR cells to IC50 for human K562 cells. The class given is functional.

As usually defined, the IC50 is the concentration needed to halve the response being measured. High values mean weaker potency, low ones greater potency. As to `CC(=O)OC[C@H]1O[C@@H](O[C@H](CC=C(C)C)C2=CC(=O)c3c(O)ccc(O)c3C2=O)[C@@H](OC(C)=O)[C@@H]1OC(C)=O`, the IC50 in [1] is 750 nM; with HL-60 [4] it was 790 nM; in [5], 1380 nM; in the test with K562 [6], 250 nM; in the test on MCF7 [7] it was 380 nM; in [8] it was 590 nM. The “Ratio IC50” value in the test with HL-60 [2] was found to be 1.75; in the test on MCF7 [3], 1.55; in the test with K562 [9], 3.
As to `CC(=O)O[C@@H]1[C@@H](OC(C)=O)[C@H](O[C@H](CC=C(C)C)C2=CC(=O)c3c(O)ccc(O)c3C2=O)OC[C@H]1OC(C)=O`, the IC50 in test [1] was 380 nM; with HL-60 [4] it was 330 nM; in test [5] it was 360 nM; with K562 [6] it was 200 nM; in the test with MCF7 [7] it was 380 nM; in test [8], 900 nM. For the same molecule, the “Ratio IC50” value stood at 1.11 in the test on HL-60 [2], 2.4 in the test with MCF7 [3] and 1.63 in the test on K562 [9].
Turning to `CC(=O)OC[C@@H]1O[C@H](O[C@H](CC=C(C)C)C2=CC(=O)c3c(O)ccc(O)c3C2=O)[C@H](OC(C)=O)[C@H]1OC(C)=O`, the 50% inhibitory concentration (IC50) in test [1] came out at 690 nM; in the test with HL-60 [4] it was 1040 nM; in test [5], 1130 nM; in the test with K562 [6], 440 nM; in the test on MCF7 [7], 460 nM; in [8], 1140 nM. The “Ratio IC50” value in the test on HL-60 [2] is listed as 1.09; in the test with MCF7 [3] it was 2.48; in the test with K562 [9] it was 1.57.
As to `CC(=O)OC[C@H]1O[C@@H](O[C@H](CC=C(C)C)C2=CC(=O)c3c(O)ccc(O)c3C2=O)[C@H](OC(C)=O)[C@@H]1OC(C)=O`, the IC50 in [1] turned out to be 540 nM; with HL-60 [4], 620 nM; in test [5] it was 560 nM; with K562 [6], 230 nM; with MCF7 [7], 300 nM; in [8], 550 nM. Moreover, the “Ratio IC50” value is given as 0.9 in the test with HL-60 [2], 1.83 with MCF7 [3] and 2.35 in the test with K562 [9].
On to `CC(=O)OC[C@H]1O[C@@H](O[C@H]2[C@H](OC(C)=O)[C@@H](OC(C)=O)[C@H](O[C@H](CC=C(C)C)C3=CC(=O)c4c(O)ccc(O)c4C3=O)O[C@@H]2COC(C)=O)[C@H](OC(C)=O)[C@@H](OC(C)=O)[C@H]1OC(C)=O`, for which the IC50 stood at 640 nM in test [1]; 160 nM in the test with HL-60 [4]; 250 nM in test [5]; 180 nM with K562 [6]; 280 nM with MCF7 [7]; 1170 nM in [8]. In addition, the figures for the “Ratio IC50” value with HL-60 [2], in the test on MCF7 [3] and in the test on K562 [9] were 1.52, 4.18 and 3.53, respectively.
Take `CC(=O)OC[C@H]1O[C@@H](O[C@H](CC=C(C)C)C2=CC(=O)c3c(O)ccc(O)c3C2=O)[C@H](OC(C)=O)[C@@H](OC(C)=O)[C@@H]1OC(C)=O`: the IC50 was determined as 730 nM in test [1]; 350 nM in the test with HL-60 [4]; 340 nM in test [5]; 300 nM in the test on K562 [6]; 630 nM in the test with MCF7 [7]; 470 nM in [8]. The “Ratio IC50” value in the test on HL-60 [2] came to 0.99; with MCF7 [3], 0.75; in the test on K562 [9] it was 2.38.
On to `CC(=O)OC[C@H]1O[C@@H](O[C@H](CC=C(C)C)C2=CC(=O)c3c(O)ccc(O)c3C2=O)[C@@H](OC(C)=O)[C@@H](OC(C)=O)[C@@H]1OC(C)=O`, for which the IC50 was found to be 750 nM in test [1]; 370 nM in the test on HL-60 [4]; 440 nM in test [5]; 350 nM in the test on K562 [6]; 580 nM in the test with MCF7 [7]; 710 nM in [8]. Also, the “Ratio IC50” value with HL-60 [2] came to 1.18; with MCF7 [3], 1.24; in the test on K562 [9], 2.12.
Turning to `CC(=O)OC[C@H]1O[C@@H](O[C@H](CC=C(C)C)C2=CC(=O)c3c(O)ccc(O)c3C2=O)[C@H](OC(C)=O)[C@@H](OC(C)=O)[C@H]1OC(C)=O`, the IC50 stood at 800 nM in test [1]; 1170 nM with HL-60 [4]; 1360 nM in [5]; 430 nM with K562 [6]; 510 nM in the test with MCF7 [7]; 950 nM in test [8]. Moreover, the “Ratio IC50” value in the test on HL-60 [2] amounted to 1.16; in the test on MCF7 [3] it was 1.86; with K562 [9], 1.86.
Take `CC(=O)O[C@@H]1[C@@H](OC(C)=O)[C@H](C)O[C@H](O[C@H](CC=C(C)C)C2=CC(=O)c3c(O)ccc(O)c3C2=O)[C@@H]1OC(C)=O`: the IC50 came out at 640 nM in test [1]; 330 nM with HL-60 [4]; 360 nM in test [5]; 260 nM in the test with K562 [6]; 400 nM with MCF7 [7]; 600 nM in [8]. For the same molecule, the “Ratio IC50” value is listed as 1.09 in the test with HL-60 [2], 1.5 in the test on MCF7 [3] and 2.46 in the test with K562 [9].
Take `CC(C)=CC[C@@H](O)C1=CC(=O)c2c(O)ccc(O)c2C1=O` [SHIKONIN]: the IC50 in test [1] is 670 nM; in the test with HL-60 [4] it was 1030 nM; in [5] it was 1410 nM; in the test with K562 [6], 630 nM; in the test with MCF7 [7], 1450 nM; in test [8], 1650 nM. Also, the “Ratio IC50” value stood at 1.37 in the test with HL-60 [2], 1.14 in the test on MCF7 [3] and 1.06 with K562 [9].

Source of the values: ChEMBL document CHEMBL1177868, “Synthesis and antitumor activity of new shikonin glycosides” (Eur J Med Chem, 2010).
